What was measured:
[1] = target: T1, Serine/threonine-protein kinase mTOR (Homo sapiens, UniProt P42345); assay: Inhibition of mTOR (unknown origin) incubated for 1 hr by ELISA analysis
Method in brief: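 Glutathione-coated plate loaded with mTOR substrate (1 h, room temperature). mTOR with compound in 2X kinase assay buffer, 30 min at 30 °C, then stop solution. Phospho-p70S6K-T389 detected by primary antibody, then HRP conjugate (1 h each), TMB, A450 with 540 or 595 nm reference.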

SR [2] = assay: Induction of cell cycle arrest in human SR cells assessed as accumulation of cells at G1 phase incubated for 24 hrs by PI staining based flow cytometry analysis (reference value: 53.01%); type: functional
[3] = target: Phosphatidylinositol 4,5-bisphosphate 3-kinase catalytic subunit alpha isoform (Homo sapiens, UniProt P42336); assay: Inhibition of PI3Kalpha (unknown origin)
Chain of Phosphatidylinositol 4,5-bisphosphate 3-kinase catalytic subunit alpha isoform (P42336 whole entry, canonical isoform): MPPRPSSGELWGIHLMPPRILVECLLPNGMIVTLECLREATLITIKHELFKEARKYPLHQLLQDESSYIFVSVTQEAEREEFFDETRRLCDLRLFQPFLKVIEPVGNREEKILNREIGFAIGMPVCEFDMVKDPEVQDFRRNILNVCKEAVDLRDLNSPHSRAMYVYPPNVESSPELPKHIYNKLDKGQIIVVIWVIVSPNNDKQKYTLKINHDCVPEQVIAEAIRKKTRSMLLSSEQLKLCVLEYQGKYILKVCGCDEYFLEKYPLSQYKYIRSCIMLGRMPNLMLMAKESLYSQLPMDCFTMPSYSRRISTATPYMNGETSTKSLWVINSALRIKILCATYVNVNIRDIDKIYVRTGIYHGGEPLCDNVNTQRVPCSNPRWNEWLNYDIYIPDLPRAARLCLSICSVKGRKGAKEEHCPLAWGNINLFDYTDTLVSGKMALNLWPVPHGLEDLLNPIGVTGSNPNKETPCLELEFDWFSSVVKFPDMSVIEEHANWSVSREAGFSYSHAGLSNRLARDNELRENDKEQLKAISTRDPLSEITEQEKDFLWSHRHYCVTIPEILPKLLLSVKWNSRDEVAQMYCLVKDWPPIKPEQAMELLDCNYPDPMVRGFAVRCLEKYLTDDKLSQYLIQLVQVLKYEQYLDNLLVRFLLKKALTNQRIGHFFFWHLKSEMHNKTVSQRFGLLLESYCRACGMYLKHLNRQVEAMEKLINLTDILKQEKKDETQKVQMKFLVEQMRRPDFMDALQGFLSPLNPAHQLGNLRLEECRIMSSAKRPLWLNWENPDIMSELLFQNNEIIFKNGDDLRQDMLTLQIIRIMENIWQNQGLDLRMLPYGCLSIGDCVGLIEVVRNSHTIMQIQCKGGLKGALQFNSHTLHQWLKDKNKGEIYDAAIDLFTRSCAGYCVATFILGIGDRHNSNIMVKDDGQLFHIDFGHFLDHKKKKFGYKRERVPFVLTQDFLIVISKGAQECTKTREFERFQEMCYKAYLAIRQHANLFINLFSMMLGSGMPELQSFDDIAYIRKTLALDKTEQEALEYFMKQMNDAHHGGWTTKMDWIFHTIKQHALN
Method in brief: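 Inhibitor preincubated 10 min before PIP2 substrate in kinase reaction buffer (25 µl final), 1 h reaction. Product detected by competition with biotinylated PIP3 for GRP1, with SA-HRP and TMB colour.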

SR [4] = assay: Induction of cell cycle arrest in human SR cells assessed as accumulation of cells at pre-G phase incubated for 24 hrs by PI staining based flow cytometry analysis (reference value: 1.39%); type: functional
SR [5] = assay: Induction of apoptosis in human SR cells assessed as necrotic cells incubated for 24 hrs by AnnexinV-FITC/propidium iodide staining based flow cytometry (Rvb =0.92%); type: functional
SR [6] = assay: Induction of cell cycle arrest in human SR cells assessed as accumulation of cells at G2/M phase incubated for 24 hrs by PI staining based flow cytometry analysis (reference value: 8.57%); type: functional
OVCAR-4 = assay: Antitumor activity against human OVCAR-4 cells assessed as growth inhibition at 10 uM relative to control; type: functional; details: read-out: GI
Method in brief: (§1)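 After drug addition, plates were incubated 48 h at 37 °C under 5% CO2. Adherent cells were fixed with cold TCA (10% final, 60 min, 4 °C) and suspension cells with 16% final TCA. Staining used 0.4% SRB in 1% acetic acid, solubilized in 10 mM trizma, read at A515. Percent growth was calculated from time-zero, control and treated absorbances.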

EKVX = assay: Antitumor activity against human EKVX cells assessed as growth inhibition at 10 uM relative to control; type: functional; details: read-out: GI; method in brief: as §1
NCI-H460 = assay: Antitumor activity against human NCI-H460 cells assessed as growth inhibition at 10 uM relative to control; type: functional; details: read-out: GI; method in brief: as §1
SR [7] = assay: Induction of cell cycle arrest in human SR cells assessed as cell debris incubated for 24 hrs by PI staining based flow cytometry analysis (reference value: 1.93%); type: functional
SR [8] = assay: Induction of cell cycle arrest in human SR cells assessed as accumulation of cells at S phase incubated for 24 hrs by PI staining based flow cytometry analysis (reference value: 38.42%); type: functional
NCI-H322M = assay: Antitumor activity against human NCI-H322M cells assessed as growth inhibition at 10 uM relative to control; type: functional; details: read-out: GI; method in brief: as §1
SR [9] = assay: Induction of cell cycle arrest in human SR cells assessed as cell aggregates incubated for 24 hrs by PI staining based flow cytometry analysis (reference value: 1.47%); type: functional
UACC-257 = assay: Antitumor activity against human UACC-257 cells assessed as growth inhibition at 10 uM relative to control; type: functional; details: read-out: GI
Method in brief: (§2)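 Drug exposure 48 h at 37 °C, 5% CO2. Adherent cells fixed with cold TCA (10% final), suspension cells with TCA (16% final). Stained with 0.4% SRB in 1% acetic acid, dissolved in 10 mM Tris, A515. Growth relative to time-zero and untreated control.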

[10] = Cytotoxicity against human PCS-800-011 cells assessed as inhibition of cell growth by MTT assay; type: toxicity, cell-based
SK-MEL-28 = assay: Antitumor activity against human SK-MEL-28 cells assessed as growth inhibition at 10 uM relative to control; type: functional; details: read-out: GI; method in brief: as §2
SNB-19 = assay: Antitumor activity against human SNB-19 cells assessed as growth inhibition at 10 uM relative to control; type: functional; details: read-out: GI; method in brief: as §2
HCC 2998 = assay: Antitumor activity against human HCC 2998 cells assessed as growth inhibition at 10 uM relative to control; type: functional; details: read-out: GI; method in brief: as §1
SR [11] = assay: Induction of apoptosis in human SR cells assessed as late apoptotic cells incubated for 24 hrs by AnnexinV-FITC/propidium iodide staining based flow cytometry (Rvb =0.18%); type: functional
[12] = target: T1, Serine/threonine-protein kinase mTOR; assay: Inhibition of mTOR in human SR cells by Western blot analysis; type: cell-based
OVCAR-3 = assay: Antitumor activity against human OVCAR-3 cells assessed as growth inhibition at 10 uM relative to control; type: functional; details: read-out: GI; method in brief: as §1
BT-549 = assay: Antitumor activity against human BT-549 cells assessed as growth inhibition at 10 uM relative to control; type: functional; details: read-out: GI; method in brief: as §1
OVCAR-5 = assay: Antitumor activity against human OVCAR-5 cells assessed as growth inhibition at 10 uM relative to control; type: functional; details: read-out: GI; method in brief: as §1
SR [13] = assay: Induction of apoptosis in human SR cells assessed as early apoptotic cells incubated for 24 hrs by AnnexinV-FITC/propidium iodide staining based flow cytometry (Rvb =0.29%); type: functional
PC-3 = assay: Antitumor activity against human PC-3 cells assessed as growth inhibition at 10 uM relative to control; type: functional; details: read-out: GI; method in brief: as §1
M14 = assay: Antitumor activity against human M14 cells assessed as growth inhibition at 10 uM relative to control; type: functional; details: read-out: GI; method in brief: as §1
SR [14] = assay: cells; details: Homo sapiens
KM12 = assay: Antitumor activity against human KM12 cells assessed as growth inhibition at 10 uM relative to control; type: functional; details: read-out: GI; method in brief: as §1

| SMILES | IC50 [1] [nM] | Activity (SR [2]) [%] | IC50 [3] [nM] | Activity (SR [4]) [%] | Activity (SR [5]) [%] | inhibition of growth at 10 µM (OVCAR-4) [%] | inhibition of growth at 10 µM (EKVX) [%] | inhibition of growth at 10 µM (NCI-H460) [%] | inhibition of growth at 10 µM (NCI-H322M) [%] | inhibition of growth at 10 µM (UACC-257) [%] | inhibition of growth at 10 µM (SK-MEL-28) [%] | inhibition of growth at 10 µM (SNB-19) [%] | inhibition of growth at 10 µM (HCC 2998) [%] | inhibition of growth at 10 µM (OVCAR-3) [%] | inhibition of growth at 10 µM (BT-549) [%] | inhibition of growth at 10 µM (OVCAR-5) [%] | inhibition of growth at 10 µM (PC-3) [%] | inhibition of growth at 10 µM (M14) [%] | IC50 (SR [14]) [nM] | inhibition of growth at 10 µM (KM12) [%] | other results |
| --- | --- | --- | --- | --- | --- | --- | --- | --- | --- | --- | --- | --- | --- | --- | --- | --- | --- | --- | --- | --- | --- |
| N#Cc1c(-c2ccc(Cl)cc2)nc(N/N=C/c2cccc(Cl)c2)nc1N1CCOCC1 | 830 | 32.95 | 170 | 44.26 | 12.76 | < 1 | 22.3 | < 1 | 11.2 | 28.4 | < 1 | < 1 | < 1 | 12.6 | < 1 | < 1 | 26.5 | 15.4 | 100 | < 1 | Activity (SR [6]): 37.64%; Activity (SR [7]): 1.96%; Activity (SR [8]): 29.41%; Activity (SR [9]): 1.51%; IC50 [10]: 17500 nM; Activity (SR [11]): 27.96%; IC50 [12]: 103 nM; Activity (SR [13]): 3.54% |
| N#Cc1c(-c2ccc(Cl)cc2)nc(N/N=C/c2cccc(O)c2)nc1N1CCOCC1 | 2850 | 39.28 | 1270 | 31.4 | 9.61 | < 1 | 33.4 | 22.1 | 13.7 | < 1 | 22.9 | 13.1 | < 1 | 22.3 | 26.9 | < 1 | 36.2 | 33.4 | 90 | 24 | Activity (SR [6]): 33.77%; Activity (SR [7]): 2.24%; Activity (SR [8]): 26.95%; Activity (SR [9]): 1.61%; IC50 [10]: 44500 nM; Activity (SR [11]): 19.19%; Activity (SR [13]): 2.61% |
| N#Cc1c(-c2ccc(Cl)cc2)nc(N/N=C/c2ccc[nH]2)nc1N1CCOCC1 | – | – | – | – | – | 25.9 | 34 | 63.3 | < 1 | 12.1 | < 1 | 25.8 | < 1 | 54.4 | 83.1 | < 1 | 53.4 | < 1 | 770 | 63.5 | – |
| N#Cc1c(-c2ccc(Cl)cc2)nc(NN2C(=O)c3ccccc3C2=O)nc1N1CCOCC1 | – | – | – | – | – | < 1 | < 1 | < 1 | < 1 | < 1 | < 1 | < 1 | < 1 | < 1 | < 1 | < 1 | < 1 | < 1 | – | < 1 | – |
| N#Cc1c(-c2ccc(Cl)cc2)nc(N/N=C2/C(=O)Nc3ccc(Br)cc32)nc1N1CCOCC1 | – | – | – | – | – | < 1 | < 1 | < 1 | < 1 | < 1 | < 1 | < 1 | < 1 | < 1 | < 1 | < 1 | < 1 | < 1 | – | < 1 | – |
| COc1cc(/C=N/Nc2nc(-c3ccc(Cl)cc3)c(C#N)c(N3CCOCC3)n2)cc(OC)c1OC | – | – | – | – | – | 11.2 | 53.7 | 46.2 | 16.4 | < 1 | 14.2 | 14.8 | < 1 | 25.9 | 45.7 | 27.9 | 45.7 | 48.8 | 350 | 31.2 | – |
